{
  "source": "ChEMBL document CHEMBL4138319",
  "about": "“Discovery, Synthesis, Pharmacological Profiling, and Biological Characterization of Brintonamides A-E, Novel Dual Protease and GPCR Modulators from a Marine Cyanobacterium” (J Med Chem, 2018)",
  "key": {"[1]": {"biological_target": "T1, Atypical chemokine receptor 3 (Homo sapiens, UniProt P25106)", "T1 sequence (P25106 whole entry)": "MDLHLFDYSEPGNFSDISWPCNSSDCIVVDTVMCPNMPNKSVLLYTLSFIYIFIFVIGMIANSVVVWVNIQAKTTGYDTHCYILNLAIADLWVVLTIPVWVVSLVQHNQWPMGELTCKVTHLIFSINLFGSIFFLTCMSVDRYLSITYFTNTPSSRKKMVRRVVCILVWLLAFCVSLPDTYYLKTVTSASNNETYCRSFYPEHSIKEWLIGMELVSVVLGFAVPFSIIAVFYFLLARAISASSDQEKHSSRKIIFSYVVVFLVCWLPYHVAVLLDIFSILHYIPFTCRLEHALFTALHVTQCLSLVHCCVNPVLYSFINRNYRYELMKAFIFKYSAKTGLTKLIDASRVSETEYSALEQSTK", "assay": "Agonist activity at human CXCR7 expressed in CHOK1 cells assessed as induction of beta-arrestin recruitment at 10 uM by chemiluminescence method", "type": "functional, cell-based"}, "MDA-MB-468": {"tested_on": "MDA-MB-468", "assay": "Antimigratory activity against human MDA-MB-468 cells at 0.1 to 10 uM after 48 hrs", "type": "functional, cell-based", "outline": "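Transwell migration through an 8 μm pore membrane. 5000 MDA-MB-468 cells in DMEM with 10% FBS are treated with graded compound concentrations or solvent on both sides for 48 h at 37 °C. Migrated cells are stained with crystal violet and counted. Run in triplicate.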"}, "[2]": {"biological_target": "T2, Somatostatin receptor type 3 (Homo sapiens, UniProt P32745)", "T2 sequence (P32745 whole entry)": "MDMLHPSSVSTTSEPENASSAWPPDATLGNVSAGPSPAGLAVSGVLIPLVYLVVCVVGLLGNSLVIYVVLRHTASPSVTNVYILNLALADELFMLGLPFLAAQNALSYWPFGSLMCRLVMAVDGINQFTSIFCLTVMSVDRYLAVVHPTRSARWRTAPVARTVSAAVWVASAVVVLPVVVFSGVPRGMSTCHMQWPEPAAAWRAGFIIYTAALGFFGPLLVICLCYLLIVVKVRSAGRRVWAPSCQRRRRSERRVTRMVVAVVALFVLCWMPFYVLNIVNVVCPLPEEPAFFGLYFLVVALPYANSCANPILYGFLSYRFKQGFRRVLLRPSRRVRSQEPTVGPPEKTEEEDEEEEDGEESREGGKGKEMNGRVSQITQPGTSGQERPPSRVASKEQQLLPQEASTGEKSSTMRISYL", "assay": "Antagonist activity at human SSTR3 expressed in HEK293 cells assessed as [Tyr1]-somatostatin 14-induced beta-arrestin recruitment pre-incubated for 30 mins before [Tyr1]-somatostatin 14 stimulation for 90 or 180 mins by chemiluminescence method", "type": "functional, cell-based", "outline": "(§1)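 PathHunter β-arrestin complementation assay, antagonist mode. Cells co-express ProLink-tagged GPCR and enzyme-acceptor-tagged β-arrestin and are pre-incubated with sample for 30 min at 37 °C or room temperature. Dose-response: 10 points, 3-fold dilutions from 20 μM, in duplicate.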"}, "[3]": {"biological_target": "T1, Atypical chemokine receptor 3", "assay": "Agonist activity at human CXCR7 expressed in CHOK1 cells assessed as induction of beta-arrestin recruitment at 20 uM by chemiluminescence method", "type": "functional, cell-based"}, "[4]": {"biological_target": "T2, Somatostatin receptor type 3", "assay": "Antagonist activity at human SSTR3 expressed in HEK293 cells assessed as [Tyr1]-somatostatin 14-induced beta-arrestin recruitment at 10 uM pre-incubated for 30 mins before [Tyr1]-somatostatin 14 stimulation for 90 or 180 mins by chemiluminescence method", "type": "functional, cell-based", "design": "scale not given: the % may be the effect or the level left"}, "Kallikrein-7 [5]": {"biological_target": "T3, Kallikrein-7 (Homo sapiens, UniProt P49862)", "assay": "Inhibition of kallikrein 7 (unknown origin) using fluorescently labeled peptide substrate by fluorescence assay", "outline": "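KLK7 follow-up: 10-dose titrations, 3-fold serial dilution from 100 μM, in duplicate, with gabexate mesylate as positive control. Fluorescence from the labeled peptide substrate is monitored over time, and the initial linear slope (signal/min) is used to derive IC50.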"}, "Substance-K receptor": {"biological_target": "T4, Substance-K receptor (Homo sapiens, UniProt P21452)", "T4 sequence (P21452 whole entry)": "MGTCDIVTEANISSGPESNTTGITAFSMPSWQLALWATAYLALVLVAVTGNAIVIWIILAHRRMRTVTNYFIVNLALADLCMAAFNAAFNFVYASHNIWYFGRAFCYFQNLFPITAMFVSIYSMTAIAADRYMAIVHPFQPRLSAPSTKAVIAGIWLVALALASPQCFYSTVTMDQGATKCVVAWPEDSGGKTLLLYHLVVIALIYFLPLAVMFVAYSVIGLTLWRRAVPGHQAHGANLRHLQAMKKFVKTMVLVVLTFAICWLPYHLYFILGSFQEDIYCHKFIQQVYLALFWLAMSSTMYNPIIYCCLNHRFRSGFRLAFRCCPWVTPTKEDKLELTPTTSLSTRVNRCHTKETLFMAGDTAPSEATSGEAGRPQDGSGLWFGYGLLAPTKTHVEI", "assay": "Antagonist activity at human TACR2 expressed in CHOK1 cells assessed as substance P-induced beta-arrestin recruitment pre-incubated for 30 mins before substance P stimulation for 90 or 180 mins by chemiluminescence method", "type": "functional, cell-based", "outline": "as §1"}, "MDA-MB-231 [6]": {"tested_on": "MDA-MB-231", "assay": "Antimigratory activity against human MDA-MB-231 cells at 10 uM after 48 hrs by transwell migration assay relative to control", "type": "functional"}, "[7]": {"biological_target": "T5, C-C chemokine receptor type 10 (Homo sapiens, UniProt P46092)", "T5 sequence (P46092 whole entry)": "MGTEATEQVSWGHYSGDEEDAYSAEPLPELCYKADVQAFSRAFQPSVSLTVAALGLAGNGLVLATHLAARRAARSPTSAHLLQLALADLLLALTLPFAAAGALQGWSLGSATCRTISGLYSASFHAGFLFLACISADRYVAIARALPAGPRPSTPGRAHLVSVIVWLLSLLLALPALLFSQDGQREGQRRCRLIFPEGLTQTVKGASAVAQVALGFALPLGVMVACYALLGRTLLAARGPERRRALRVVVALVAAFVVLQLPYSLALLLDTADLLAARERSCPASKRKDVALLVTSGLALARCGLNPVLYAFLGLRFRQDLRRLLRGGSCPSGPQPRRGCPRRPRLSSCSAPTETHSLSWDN", "assay": "Antagonist activity at human CCR10 expressed in human U2OS cells assessed as inhibition of CCL27-induced beta-arrestin recruitment pre-incubated for 30 mins before CCL27 stimulation for 90 or 180 mins by chemiluminescence method", "type": "functional, cell-based", "outline": "as §1"}, "Kallikrein-7 [8]": {"biological_target": "T3, Kallikrein-7", "assay": "Inhibition of kallikrein 7 (unknown origin) by fluorescence assay", "outline": "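Protease panel screen: 10-dose titrations, 3-fold serial dilution from 100 μM, singlet. Protease activity is followed as the time-course rise in fluorescence from a labeled peptide substrate, and the initial linear slope (signal/min) is analysed.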"}, "MDA-MB-231 [9]": {"tested_on": "MDA-MB-231", "assay": "Antiproliferative activity against siCCR10 knockdown human MDA-MB-231 cells after 48 hrs by MTT assay", "type": "functional", "outline": "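MDA-MB-231 cells are incubated with 50 nM CCR10 siRNA, which gives 60% knockdown confirmed by RT-qPCR. Proliferation is compared with negative-control siRNA, mean ± SD, n = 3.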"}, "[10]": {"biological_target": "T6, C-C chemokine receptor type 10 (Homo sapiens) (UniProt P46092)", "T6 sequence (whole entry)": "T5 sequence (P46092 whole entry)", "assay": "Antagonist activity at CCR10 in human MDA-MB-231 cells assessed as inhibition of CCL27-induced proliferation up to 10 uM preincubated for 2 hrs followed by CCL27 addition measured after 48 hrs by MTT assay", "type": "functional, cell-based", "outline": "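MDA-MB-231 cells are seeded at 10,000/well in serum-free DMEM for 24 h, then pretreated with compound for 2 h. CCL27 is added at 1 μg/mL final for 48 h. Viability is measured by MTT and compared with solvent control, mean ± SD, n = 3.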"}, "MDA-MB-231 [11]": {"tested_on": "MDA-MB-231", "assay": "Antiproliferative activity against human MDA-MB-231 cells after 48 hrs by MTT assay", "type": "functional, cell-based", "conditions": "Homo sapiens, MDA-MB-231, 48 h; read-out: IC50", "outline": "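MDA-MB-231 cells are grown in DMEM with 10% FBS and seeded at 10,000 cells/well for 24 h. Cells are then exposed to graded compound concentrations or DMSO for 48 h. Viability is measured by MTT.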"}, "Kallikrein-7 [12]": {"biological_target": "T3, Kallikrein-7", "assay": "Inhibition of recombinant human kallikrein 7 assessed as decrease in cleavage of E-cadherin at 10 uM after 30 mins or 2 hrs by silver staining based SDS-PAGE analysis"}, "[13]": {"biological_target": "T1, Atypical chemokine receptor 3", "assay": "Agonist activity at human CXCR7 expressed in CHOK1 cells assessed as induction of beta-arrestin recruitment by chemiluminescence method", "type": "functional, cell-based", "outline": "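PathHunter β-arrestin enzyme-fragment complementation assay in cells stably co-expressing ProLink-tagged GPCR and enzyme-acceptor-tagged β-arrestin. Sample is added to cells and incubated 90 or 180 min at 37 °C or room temperature, with 1% final vehicle. Detection reagent is added for 1 h at room temperature and chemiluminescence is read. % activity is taken relative to vehicle and maximal control ligand. Dose-response: 10 points, 3-fold dilutions from 20 μM, in duplicate.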"}, "Kallikrein-7 [14]": {"biological_target": "T3, Kallikrein-7", "assay": "Inhibition of kallikrein 7-mediated Dsg-2 shedding in human MDA-MB-468 cells at 0.01 to 10 uM incubated for 48 hrs by ELISA", "type": "cell-based"}},
  "note": "The source made the active and inactive calls. The calls are words filed in the database; no cut-off is given here. Square brackets hold non-standard residues; d marks the D form. Peptide text beside a SMILES is read from it. * marks the point of attachment. X1 = CC[C@H](C)[C@@H](OC(=O)/C=C/c1ccccc1)C(=O)*; dNMeF = CN[C@H](Cc1ccccc1)C(=O)O; NMeL = CN[C@@H](CC(C)C)C(=O)O",
  "data": [
    {"compound": "CC[C@H](C)[C@@H](OC(=O)/C=C/c1ccccc1)C(=O)N1CCC[C@H]1C(=O)NCC(=O)N(C)[C@@H](CC(C)C)C(=O)N[C@@H](C)C(=O)N(C)[C@H](Cc1ccccc1)C(=O)N1CCC[C@H]1C(=O)OC", "note": "(X1-PG[NMeL]A[dNMeF]P-OMe)", "values": [
      {"measurement": "Activity", "setting": "[1]", "value": 86, "unit": "%"},
      {"measurement": "Activity", "setting": "MDA-MB-468", "value": "Active"},
      {"measurement": "IC50", "setting": "[2]", "value": 3.12, "unit": "µM"},
      {"measurement": "Activity", "setting": "[3]", "value": 91, "unit": "%"},
      {"measurement": "Activity", "setting": "[4]", "value": 77, "unit": "%"},
      {"measurement": "inhibition", "setting": "Kallikrein-7 [5]", "value": "Active"},
      {"measurement": "IC50", "setting": "Substance-K receptor", "value": 1.79, "unit": "µM"},
      {"measurement": "Activity", "setting": "MDA-MB-231 [6]", "value": 60, "unit": "%"},
      {"measurement": "IC50", "setting": "[7]", "value": 0.44, "unit": "µM"},
      {"measurement": "IC50", "setting": "Kallikrein-7 [8]", "value": 18.9, "unit": "µM"},
      {"measurement": "Activity", "setting": "MDA-MB-231 [9]", "value": 10, "unit": "%"},
      {"measurement": "inhibition", "setting": "[10]", "value": 10, "unit": "%"},
      {"measurement": "IC50", "setting": "MDA-MB-231 [11]", "value": 16.7, "unit": "µM"},
      {"measurement": "inhibition", "setting": "Kallikrein-7 [12]", "value": "Active"},
      {"measurement": "EC50", "setting": "[13]", "value": 3.97, "unit": "µM"},
      {"measurement": "inhibition", "setting": "Kallikrein-7 [14]", "value": "inactive"}
    ]}
  ]
}
